Read-outs that look alike come from different tables or passages of the source.
What was measured:
[1] = test system: WT p53 MCF-7 cells; assay: qRT-PCR gene expression; format: cell-based, human; settings: for expression of MDM2 / expression of canonical p53 targets p21 and NOXA: MCF-7, 6 μM; for expression of canonical p53 targets p21 and NOXA: 4 h; for p53 mRNA level: MCF-7, 4 h
Method in brief: (§1)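 Cells were exposed to 6 μM test compound or DMSO for 4 h. RNA was extracted and reverse-transcribed, and transcripts were quantified by TaqMan qRT-PCR normalised to GAPDH. Values are means with SD from triplicates of repeated experiments.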

[2] = test system: mammary epithelial cells (MCF10A); assay: Proliferation of normal cells; format: cell-based, human
[3] = test system: caspase 3 and PARP1 in WT p53 MCF-7 cells; assay: Western blot of caspase 3 and PARP1; format: cell-based, human; settings: MCF-7 (caspase 3-deficient), 24 h
Method in brief: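 MCF-7 cells were treated with test compound or DMSO for 24 h and lysed on ice for 30 min (20 mM Tris-Cl pH 8.0, 137 mM NaCl, 10% glycerol, 1% NP-40, 2 mM EDTA, protease inhibitors). Lysates were cleared at 18,500 × g. 100 μg lysate was run on 4–12% SDS-PAGE, transferred to PVDF and probed with anti-PARP and anti-caspase 3 (1:1000), HRP secondary and ECL. GAPDH served as loading control.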

[4] = test system: p53^R280K MDA-MB-231 cells; assay: qRT-PCR gene expression; format: cell-based, human; settings: for expression of canonical p53 targets p21 and NOXA: MDA-MB-231, 6 μM, 4 h; for p53 mRNA levels: MDA-MB-231, 4 h
Method in brief: as §1

[5] = test system: p53^R273H MDA-MB-468 cells; assay: Annexin V staining; format: cell-based, human; settings: MDA-MB-468, 6 μM or 12 μM; for increase in Annexin V stained cells compared to DMSO: 24 h
[6] = test system: p53^R273H MDA-MB-468 cells; assay: WST-1 cell proliferation assay; format: cell-based, human; settings: Homo sapiens, read-out: IC50, inhibition of cell proliferation
[7] = test system: p53^R273H MDA-MB-468 cells; assay: qRT-PCR gene expression; format: cell-based, human; settings: for expression of MDM2 / expression of canonical p53 targets p21 and NOXA: MDA-MB-468, 6 μM; for expression of canonical p53 targets p21 and NOXA: 4 h; for p53 mRNA levels: MDA-MB-468, 4 h
Method in brief: as §1

[8] = test system: p53^R280K MDA-MB-231 cells; assay: WST-1 cell proliferation assay; format: cell-based, human; settings: for IC50: Homo sapiens, read-out: IC50, inhibition of cell proliferation
[9] = test system: p53^R280K MDA-MB-231 cells; assay: Annexin V staining; format: cell-based, human; settings: MDA-MB-231, 6 μM or 12 μM, 24 h
[10] = test system: caspase 3 and PARP1 in p53^R280K MDA-MB-231 cells; assay: Western blot of caspase 3 and PARP1; format: cell-based, human; settings: MDA-MB-231, 24 h
Method in brief: (§2)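 Cells grown in RPMI 1640 with 10% FBS, 1% penicillin/streptomycin and 1% L-glutamine, then given test compound or DMSO control for 24 h. Lysed 30 min on ice in Tris-Cl pH 8.0/NaCl/glycerol/NP-40/EDTA buffer with protease inhibitors, then cleared. 100 μg lysate run on 4-12% SDS-PAGE, transferred to PVDF, probed with anti-PARP and anti-caspase 3 (1:1000 each). ECL detection.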

[11] = target: p53^R280K in MDA-MB-231 cells (Homo sapiens, UniProt P04637, R280K); assay: Western blot of p53 expression; format: cell-based; settings: MDA-MB-231, 6 μM or 12 μM, 24 h
Method in brief: (§3)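 Cells were treated 24 h with 6 μM or 12 μM test compound or DMSO and lysed in NP-40/Tris-Cl pH 8.0 buffer with protease inhibitors. Load on 4–12% SDS-PAGE was 20 μg for MDA-MB-231 and MDA-MB-468 or 50 μg for MCF-7. After PVDF transfer, blots were probed with p53 DO-1 antibody, reprobed for GAPDH as loading control and developed by ECL.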

[12] = test system: colon cells (CCD841); assay: Proliferation of normal cells; format: cell-based, human
[13] = target: p53^R273H in MDA-MB-468 cells (Homo sapiens, UniProt P04637, R273H); assay: Western blot of p53 expression; format: cell-based; settings: MDA-MB-468, 6 μM or 12 μM, 24 h
Method in brief: as §3

[14] = test system: WT p53 MCF-7 cells; assay: Annexin V staining; format: cell-based, human; settings: MCF-7, 24 h
Method in brief: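 After 24 h exposure to test compound or DMSO, MCF-7 cells (RPMI 1640, 10% FBS, 1% penicillin/streptomycin, 1% L-glutamine) were scraped, PBS-washed and taken up in Annexin V binding buffer. They were stained with fluorochrome-conjugated Annexin V for 15 min at RT in the dark, then PI staining solution was added. Flow cytometry read-out; % Annexin V-positive cells expressed relative to DMSO.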

[15] = target: WT p53 in MCF-7 cells (Homo sapiens, UniProt P04637); assay: Western blot of p53 expression; format: cell-based; settings: MCF-7, 6 μM or 12 μM, 24 h
Method in brief: as §3

[16] = test system: caspase 3 and PARP1 in p53^R273H MDA-MB-468 cells; assay: Western blot of caspase 3 and PARP1; format: cell-based, human; settings: MDA-MB-468, 24 h
Method in brief: as §2

[17] = test system: ATM in WT p53 MCF-7 cells; assay: Western blot of pATM S1981; format: cell-based, human; settings: MCF-7, 6 μM, 24 h
Method in brief: (§4)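 Cells were treated 24 h with 6 μM test compound or DMSO and lysed in NP-40 buffer; 250 μg lysate was run on 4–12% SDS-PAGE and transferred to PVDF. Probing used anti-pATM Ser1981 (1:500) with HRP anti-mouse IgG (1:1000) and ECL detection, then reprobing with anti-GAPDH (1:5000). Experiments were done in triplicate.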

[18] = test system: p53 knockdown MDA-MB-468 cells; assay: WST-1 proliferation after p53 siRNA knockdown; format: cell-based, human; settings: p53 siRNA MDA-MB-468 vs NS siRNA cells
Method in brief: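 MDA-MB-468 cells at 50–60% confluence received p53 SMARTpool siRNA or non-specific siRNA (0.430 nmol with Lipofectamine 2000 in Opti-MEM, 5 h), with a second transfection 24 h later. At 72 h after the first transfection, cells were treated with test compound or DMSO. Proliferation was then measured by WST-1 as % of DMSO.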

[19] = test system: ATM in MDA-MB-468 cells; assay: Western blot of pATM S1981; format: cell-based, human; settings: MDA-MB-468, 6 μM, 24 h
Method in brief: as §4

[20] = Log P determination; format: physicochemical; settings: octanol/sodium phosphate buffer (pH 7.4)
[21] = test system: p53^R280K MDA-MB-231 cells; assay: Flow-cytometric cell cycle analysis; format: cell-based, human; settings: MDA-MB-231, 6 μM, 24 h; DMSO 42.9%
[22] = test system: p53 null MDA-MB-436 cells; assay: WST-1 cell proliferation assay; format: cell-based, human; settings: MDA-MB-436, 24 h and 72 h; compared to MDA-MB-231 or MDA-MB-468
Method in brief: (§5)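 WST-1 assay. Test compound in DMSO was added to cells at 40,000 cells/ml, giving 1% DMSO final, and plated at 4,000 cells/well in duplicate; medium-only wells served as background. Incubation was 24 h or 72 h at 37 °C, then WST-1 for 2 h and OD450 read. Proliferation is expressed as % of DMSO control; triplicate experiments. MCF-7 grown in RPMI 1640, MDA-MB-436 in DMEM.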

[23] = test system: WT p53 MCF-7 cells; assay: WST-1 cell proliferation assay; format: cell-based, human; settings: MCF-7, 24 h or 72 h; compared to mutant p53 cells
Method in brief: as §5

[24] = test system: ATM in MDA-MB-231 cells; assay: Western blot of pATM S1981; format: cell-based, human; settings: MDA-MB-231, 6 μM, 24 h
Method in brief: as §4

[25] = human, in vivo; cited from earlier work

| Compound | expression of MDM2 [1] | expression of canonical p53 targets p21 and NOXA [1] | p53 mRNA level [1] | levels of uncleaved PARP1 and cleaved-PARP1 [3] | expression of canonical p53 targets p21 and NOXA [4] | p53 mRNA levels [4] | increase in Annexin V stained cells compared to DMSO [5] | IC50 ([6]; MDA-MB-468, 24 h) | IC50 ([6]; MDA-MB-468, 72 h) | expression of MDM2 [7] | expression of canonical p53 targets p21 and NOXA [7] | p53 mRNA levels [7] | IC50 ([8]; MDA-MB-231, 24 h) | IC50 ([8]; MDA-MB-231, 72 h) | increase in Annexin V stained cells compared to DMSO [9] | levels of uncleaved caspase 3, uncleaved PARP1 and cleaved-PARP1 [10] | mutant p53 expression (western blot) [11] | mutant p53 expression (western blot) [13] | WT p53 expression (western blot) [15] | levels of uncleaved caspase 3, uncleaved PARP1 and cleaved-PARP1 [16] | further results |
| --- | --- | --- | --- | --- | --- | --- | --- | --- | --- | --- | --- | --- | --- | --- | --- | --- | --- | --- | --- | --- | --- |
| [Se]=C=NCCC12CC3CC(CC(C3)C1)C2 [Ad-ISeC 14, 1-Isoselenocyanato-2-(adamantan-1-yl)ethane] | statistically significant elevation of MDM2 | significant increase in the expression levels | increase in the p53 mRNA level | did not detect any significant change | significantly enhanced the levels of p21 and NOXA | remained unchanged | enhanced the apoptotic potential | 6 to 12 µM | 6 to 12 µM | statistically significant elevation of MDM2 | significantly enhanced the levels of p21 and NOXA | remained unchanged | 6 to 12 µM | 6 to 12 µM | enhanced the apoptotic potential | decrease in the levels of uncleaved caspase 3 and PARP-1 and an increase in the levels of cleaved-PARP1 fragment | significant reduction in mutant p53 expression | significant reduction in mutant p53 expression | marginally elevated | decrease in the levels of uncleaved caspase 3 and PARP-1 and an increase in the levels of cleaved-PARP1 fragment | IC50 compared with mutant p53 tumor cells (in words) ([2]; MCF10A normal cells vs MDA-MB-231 and MDA-MB-468): significantly higher; level of apoptosis compared to Ad-ITC 5 [5]: > 2 fold; IC50 compared with mutant p53 tumor cells (in words) ([12]; CCD841 normal cells vs MDA-MB-231 and MDA-MB-468): significantly higher; increase in Annexin V stained cells compared to DMSO [14]: not in MCF-7 cells |
| S=C=NCCCC12CC3CC(CC(C3)C1)C2 [Ad-ITC 6, 1-Isothiocyanato-3-(adamantan-1-yl)propane] | enhanced the expression of MDM2 | upregulated expression of p21 and NOXA | increase in the p53 mRNA level | did not detect any significant decrease in the levels of uncleaved PARP1 or accumulation of cleaved-PARP1 fragments | enhanced the expression of the canonical p53 targets p21 and NOXA | remained unchanged | 2.0-5.1 fold | 12 to 24 µM | 12 to 24 µM | enhanced the expression of MDM2 | enhanced the expression of the canonical p53 targets p21 and NOXA | remained unchanged | 12 to 24 µM | 12 to 24 µM | 2.0-5.1 fold | significant decrease in the levels of uncleaved caspase 3 and PARP1 | differential decrease in the expression of mutant p53 | differential decrease in the expression of mutant p53 | did not decrease WT p53 expression | significant decrease in the levels of uncleaved caspase 3 and PARP1 | pATM-S1981 [17]: absent; sensitivity of cell proliferation (in words) [18]: markedly reduced sensitivity; IC50 compared with mutant p53 tumor cells (in words) [2]: significantly higher; phosphorylation of ATM at S1981 [19]: phosphorylation of ATM at S1981; inhibition of cell proliferation (in words) ([8]; MDA-MB-231, 24 h or 72 h): dose-dependent activity; logP at 18 h [20]: 5.17; cells in G1 phase [21]: 48.2%; sensitivity of cell proliferation (in words) [22]: significantly reduced sensitivity; IC50 compared with mutant p53 tumor cells (in words) [12]: significantly higher; inhibition of cell proliferation / sensitivity (in words) [23]: remarkably less sensitive; increase in Annexin V stained cells compared to DMSO [14]: did not display any significant increase; phosphorylation of ATM at S1981 [24]: phosphorylation of ATM at S1981 |
| S=C=NCCc1ccccc1 [PEITC, Phenethyl isothiocyanate, reference compound] | – | – | – | significant decrease in the levels of uncleaved PARP1 and accumulation of cleaved-PARP1 | – | – | – | – | – | – | – | – | – | – | – | significant decrease in the levels of uncleaved caspase 3 and accumulation of cleaved-PARP1 fragments | significant decrease | significant decrease | increase in p53 levels | significant decrease in the levels of uncleaved caspase 3 and accumulation of cleaved-PARP1 fragments | logP at 18 h [20]: 3.5; estimated half-life [25]: ~ 2.4 h; inhibition of cell proliferation / sensitivity (in words) [23]: considerably less sensitive |

From paper PMC9924099 (Journal of medicinal chemistry, 2021)
